ChEMBL document CHEMBL4350999, “Enhanced tumor retention of NTSR1-targeted agents by employing a hydrophilic cysteine cathepsin inhibitor” (Eur J Med Chem, 2019)
Active and inactive are the calls of the source. The rule behind the calls is not given here.

Legend:
Cathepsin B [1] = target: T1, Cathepsin B (Homo sapiens, UniProt P07858); assay: Inhibition of human liver cathepsin B assessed as inhibition constant using Z-Arg-Arg-AMC as substrate measured every 5 mins for 1 hr by fluorescence assay
Cathepsin B [2] = target: T1, Cathepsin B; assay: Inhibition of human liver cathepsin B assessed as second order rate constant using Z-Arg-Arg-AMC as substrate measured every 5 mins for 1 hr by fluorescence assay
Summary of the method: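 Human liver cathepsin B, 2 nM final, in 0.1 M phosphate pH 5.8 (1 mM EDTA, 2.7 mM DTT, 0.03% Brij35). Enzyme mixed with conjugate (1–500 nM final), then Z-Arg-Arg-AMC added (800 μM final); 37 °C. […] Biological triplicate.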

Cathepsin B [3] = target: T1, Cathepsin B; assay: Inhibition of human liver cathepsin B assessed as pseudo Michaelis-Menten constant at 10 nM using varying levels of Z-Arg-Arg-AMC as substrate measured every 5 mins for 1 hr by fluorescence assay

inhibition (Cathepsin B [1]): inactive
inhibition (Cathepsin B [2]): inactive
K (Cathepsin B [3]): 185 µM
Structure (SMILES): CC(C)C[C@H](NC(=O)CCC(=O)O)C(=O)N[C@@H](CCCNC(=N)N)C(=O)NCCN=[N+]=[N-]
